This note sets out measurements from ChEMBL document CHEMBL5104214, “Efficient selective targeting of Candida CYP51 by oxadiazole derivatives designed from plant cuminaldehyde” (RSC Med Chem, 2022).

≈ marks a conversion by molar mass, not a printed value.

Data set [1] is described as follows: Cytotoxicity against human F180 cells assessed as cell growth inhibition at 15 times MIC50 against Candida auris incubated for 48 hrs by SRB assay. Format: toxicity, cell-based. As to conditions: f180, 48 h. In a few lines: (§1)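 SRB assay on normal human skin fibroblasts F-180 in DMEM with 15% FBS, 37 °C, 5% CO2. Seeded 20 000 cells/well and left overnight, then compounds at 10, 20 and 30 μg ml−1 for 48 h; DMSO vehicle ≤0.1%. TCA fixation, 0.4% SRB stain, dye solubilised in 10 mM Tris, OD 492 nm. Six repeats.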
Background: In SRB staining, fixed cells bind dye roughly in proportion to their protein.

Data set [2] in a line: Cytotoxicity against human F180 cells assessed as cell growth inhibition at 10 times MIC50 against Candida albicans SC5314 incubated for 48 hrs by SRB assay. The data set is classed as toxicity, cell-based. As to conditions: f180, 48 h. In short, it runs like this:
as §1

Data set [3] deals with [Candida] auris. Briefly: Antifungal activity against Candida auris clinical isolate assessed as inhibition of fungal growth incubated for 24 hrs by microdilution assay. The data set is classed as functional. As to conditions: Candidozyma auris. In a few lines:
(§2)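 Broth microdilution per CLSI. Inoculum 10^5 CFU mL−1, compounds at 1, 3, 5, 10, 25, 50, 100 and 200 μg ml−1, 37 °C for 24 h. Turbidity read at 570 nm. MIC50 is the concentration giving 50% growth inhibition, from curve fitting. Triplicate.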
Background: Broth dilution looks for growth in wells or tubes with falling amounts of substance.

Data set [4] concerns Candida albicans. Put plainly: Antifungal activity against Candida albicans SC5314 assessed as inhibition of fungal growth incubated for 24 hrs by microdilution assay. Format: functional. In short, it runs like this:
as §2

Data set [5] concerns [Candida] auris. Put plainly: Antifungal activity against Candida auris clinical isolate assessed as inhibition of fungal growth at 100 ug/ml incubated for 24 hrs by spotting assay relative to control. Conditions: dose 100 µg/ml. Also noted: scale not given: the % may be the effect or the level left. Format: functional, Candidozyma auris. In short, it runs like this:
(§3)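 Spotting screen: SDA plates streaked with 0.1 ml culture at 10^4 CFU ml−1, 5 μl of compound applied, 24 h at 37 °C. C. albicans SC5314 or C. auris clinical isolate kept on SDA at 37 °C. Growth inhibition judged against untreated control.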

For data set [6], the system named is Candida albicans. Briefly: Antifungal activity against Candida albicans SC5314 assessed as inhibition of fungal growth at 100 ug/ml incubated for 24 hrs by spotting assay relative to control. The data set is classed as functional. Also on record: scale not given: the % may be the effect or the level left. Conditions: dose 100 µg/ml. In a few lines:
as §3

For data set [7], the target named is T1, Lanosterol 14-alpha demethylase (Candida albicans (strain SC5314 / ATCC MYA-2876) (Yeast), UniProt P10613). Put plainly: Inhibition of Candida albicans CYP51 assessed as ergosterol level incubated for 18 hrs by GC/MS analysis relative to control. In a few lines: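 C. albicans colony grown in SDB 18 h at 37 °C with compound at its MIC50; untreated cells as negative control. Washed, normalized cells saponified in 60% alcoholic KOH, 80 °C 1 h. Sterols hexane-extracted, silylated (MSTFA/TMCS), analysed by GC-MS with ergosterol standard for retention time. Content expressed as AUC treated/AUC untreated × 100.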
T1 sequence (P10613 whole entry): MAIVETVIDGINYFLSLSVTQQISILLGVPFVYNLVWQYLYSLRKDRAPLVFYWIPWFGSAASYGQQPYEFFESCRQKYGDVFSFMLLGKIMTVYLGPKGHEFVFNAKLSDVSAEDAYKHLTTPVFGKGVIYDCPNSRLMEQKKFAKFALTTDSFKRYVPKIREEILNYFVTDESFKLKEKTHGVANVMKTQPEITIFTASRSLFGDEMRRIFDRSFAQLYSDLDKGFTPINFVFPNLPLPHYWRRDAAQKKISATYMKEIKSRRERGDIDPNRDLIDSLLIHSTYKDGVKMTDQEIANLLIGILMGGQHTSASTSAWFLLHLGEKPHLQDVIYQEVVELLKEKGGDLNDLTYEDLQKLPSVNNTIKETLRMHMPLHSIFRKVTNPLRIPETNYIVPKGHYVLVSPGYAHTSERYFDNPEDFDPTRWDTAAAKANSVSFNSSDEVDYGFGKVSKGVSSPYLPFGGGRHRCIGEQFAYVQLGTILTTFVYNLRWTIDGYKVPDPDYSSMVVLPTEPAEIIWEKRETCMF

Data set [8] concerns the target T1, Lanosterol 14-alpha demethylase. Put plainly: Inhibition of candida albicans CYP51 using 7-ethoxyresorufin as fluorescent substrate incubated for 10 mins in the presence of NADPH by fluorescence based spectroscopic microtiter plate reader analysis. In a few lines: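 CaCYP51 bactosomes in pH 7.4 phosphate buffer with 5 mM MgCl2 and the substrate 7-ethoxyresorufin. Inhibitor at 0, 0.1, 1, 10 and 100 μg ml−1. Started with 4 mM NADPH, shaken 10 min at 37 °C under yellow light. Resorufin read every 30 s (ex 572/em 604 nm). IC50 from curve fitting; fluconazole positive control.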

The target is the same in data set [9]. Put plainly: Potency index, ratio of fluconazole IC50 to test compound IC50 for inhibition of Candida albicans CYP51 using 7-ethoxyresorufin as fluorescent substrate incubated for 10 mins in the presence of NADPH by fluorescence based spectroscopic microtiter plate reader analysis. In a few lines: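 Ratio of fluconazole IC50 to compound IC50 against CaCYP51. Bactosomes with 7-ethoxyresorufin in pH 7.4 phosphate, 5 mM MgCl2. Inhibitor at 0–100 μg ml−1. Reaction started with 4 mM NADPH, 10 min at 37 °C, resorufin fluorescence ex 572/em 604 nm.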

For a further data set, the target named is Cytochrome P450 3A4 (Homo sapiens, UniProt P08684). Briefly: Inhibition of human CYP3A4 using luciferin-IPA as substrate preincubated for 10 mins followed by NADPH addition and measured after 30 mins by luminescence based assay. Format: ADME.
Chain of Cytochrome P450 3A4 (P08684 whole entry): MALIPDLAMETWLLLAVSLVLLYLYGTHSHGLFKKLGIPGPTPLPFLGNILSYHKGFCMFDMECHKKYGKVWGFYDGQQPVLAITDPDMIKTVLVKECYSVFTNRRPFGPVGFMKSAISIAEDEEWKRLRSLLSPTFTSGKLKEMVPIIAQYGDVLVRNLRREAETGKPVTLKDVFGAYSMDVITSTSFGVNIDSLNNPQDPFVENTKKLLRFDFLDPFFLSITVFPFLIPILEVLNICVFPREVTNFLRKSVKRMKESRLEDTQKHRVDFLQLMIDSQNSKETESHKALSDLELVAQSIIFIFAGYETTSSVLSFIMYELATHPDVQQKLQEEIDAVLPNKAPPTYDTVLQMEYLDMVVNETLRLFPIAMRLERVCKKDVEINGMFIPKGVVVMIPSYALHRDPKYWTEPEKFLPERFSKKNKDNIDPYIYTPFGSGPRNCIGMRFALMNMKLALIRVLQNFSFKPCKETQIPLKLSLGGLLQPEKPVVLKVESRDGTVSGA
The subject of data set [10] is CYP3A4 vs Candida albicans CYP51. Briefly: Selectivity index, ratio of IC50 for inhibition of human CYP3A4 using luciferin-IPA as substrate to IC50 for inhibition of candida albicans CYP51 using 7-ethoxyresorufin as fluorescent substrate. The data set is classed as toxicity. As to conditions: probe luciferin-IPA (CYP3A4), 7-ethoxyresorufin (CYP51).
Data set [11] relates to [Candida] auris. Briefly: Potency index, ratio of fluconazole MIC50 to test compound MIC50 for antifungal activity against Candida auris clinical isolate assessed as inhibition of fungal growth incubated for 24 hrs by microdilution assay. Format: functional, Candidozyma auris. In a few lines:
(§4)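 MIC50 ratio. MIC50 of fluconazole and of compound by broth microdilution: 10^5 CFU mL−1 inoculum, 1–200 μg ml−1, 37 °C for 24 h, turbidity at 570 nm, triplicate. Ratio taken as fluconazole MIC50 over compound MIC50.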

Data set [12] can be described thus: Cytotoxicity against human F180 cells assessed as cell growth inhibition at 37.5 times MIC50 against Candida auris incubated for 48 hrs by SRB assay. Conditions: f180, 48 h. The data set is classed as toxicity, cell-based. In a few lines: as §1
Data set [13] has as its system Candida albicans. Put plainly: Potency index, ratio of fluconazole MIC50 to test compound MIC50 for antifungal activity against Candida albicans SC5314 assessed as inhibition of fungal growth incubated for 24 hrs by microdilution assay. Format: functional. In short, it runs like this:
as §4

Data set [14] is described as follows: Cytotoxicity against human F180 cells assessed as cell growth inhibition at 60 times MIC50 against Candida albicans SC5314 incubated for 48 hrs by SRB assay. Format: toxicity, cell-based. As to conditions: f180, 48 h. In short, it runs like this:
as §1

The nature of data set [15]: Cytotoxicity against human F180 cells assessed as cell growth inhibition at 2.3 times MIC50 against Candida auris incubated for 48 hrs by SRB assay. Format: toxicity, cell-based. Conditions: f180, 48 h. In short, it runs like this:
as §1

The nature of data set [16]: Cytotoxicity against human F180 cells assessed as cell growth inhibition at 3 times MIC50 against Candida albicans SC5314 incubated for 48 hrs by SRB assay. Format: toxicity, cell-based. Conditions: f180, 48 h. In a few lines: as §1
A short description of data set [17]: Cytotoxicity against human F180 cells assessed as cell growth inhibition at 1 times MIC50 against Candida auris incubated for 48 hrs by SRB assay. The data set is classed as toxicity, cell-based. Conditions: f180, 48 h. In a few lines:
as §1

Data set [18] is described as follows: Cytotoxicity against human F180 cells assessed as cell growth inhibition at 6 times MIC50 against Candida albicans SC5314 incubated for 48 hrs by SRB assay. As to conditions: f180, 48 h. Format: toxicity, cell-based. In short, it runs like this:
as §1

What is called MIC50 is the lowest concentration that inhibits either 50% of growth or 50% of the strains tested, depending on the study. On to `CC(C)c1ccc(-c2nnc(Nc3ccc(F)cc3)o2)cc1`, for which the Activity entry in data set [1] is recorded as “Non-Toxic”; in [2], “Non-Toxic”; in data set [Candida] auris [5] it was 40%; in the data set with Candida albicans [6] it was 80%. Besides, the MIC50 in data set [Candida] auris [3] came out at 2.08 µg/mL (≈ 7 µM); with Candida albicans [4], 3 µg/mL (≈ 10.1 µM).
For orientation: IC50 means the concentration needed to halve the response being measured. With `OC(Cn1cncn1)(Cn1cncn1)c1ccc(F)cc1F` [FLUCONAZOLE], the MIC50 was 600 µg/mL (≈ 1960 µM) in data set [Candida] auris [3] and 25 µg/mL (≈ 81.6 µM) in the data set on Candida albicans [4]. For the same compound, the “inhibition (INH)” value in [7] came to 35.6%. In [8], the IC50 was 29 µM.
For `CC(C)(C)c1ccc(-c2nnc(Nc3ccc(Cl)cc3)o2)cc1`, the figures for the MIC50 (in data set [Candida] auris [3]; in the data set with Candida albicans [4]) were 0.8 µg/mL (≈ 2.44 µM) and 0.5 µg/mL (≈ 1.53 µM), respectively. Further, the “Ratio IC50” value in data set [9] was determined as 10. Further, the IC50 against Cytochrome P450 3A4 is more than 30500 µM; in data set [8], 2.75 µM. Also, the “inhibition (INH)” value in data set [7] worked out at 70.3%. Also, the Activity in data set [Candida] auris [5] is given as 99%; in [12] it was “Non-Toxic”; in the data set with Candida albicans [6] it was 99.3%; in [14], “Non-Toxic”. In data set [10], the selectivity ratio was more than 10000. In addition, the Ratio in [Candida] auris [11] came out at 750; in the data set on Candida albicans [13], 50.
Consider `COc1cccc(Nc2nnc(-c3ccc(C(C)C)cc3)o2)c1`, for which the figures for the MIC50 (in data set [Candida] auris [3]; in the data set with Candida albicans [4]) were 12 µg/mL (≈ 38.8 µM) and 10 µg/mL (≈ 32.3 µM), respectively. Moreover, the Activity result is listed as “Non-Toxic” in data set [15], 85% in [Candida] auris [5], “Non-Toxic” in data set [16] and 83% in the data set on Candida albicans [6].
For the compound `COc1cccc(Nc2nnc(-c3ccc(C(C)(C)C)cc3)o2)c1`, the MIC50 was 30 µg/mL (≈ 92.8 µM) in data set [Candida] auris [3] and 5 µg/mL (≈ 15.5 µM) with Candida albicans [4]. The Activity entry in [17] is “Non-Toxic”; in data set [Candida] auris [5] it was 86%; in [18], “Non-Toxic”; in the data set on Candida albicans [6], 57%.
